Experimental data published in ChEMBL document CHEMBL5705892, “MK-2206, an allosteric Akt inhibitor, enhances antitumor efficacy by standard chemotherapeutic agents or molecular targeted drugs in vitro and in vivo” (Mol Cancer Ther, 2010).
Activity calls are given as the source filed them. The calls are words filed in the database; no cut-off is given here.

What was measured:
[1] = system: NCI-H460; assay: Synergistic antiproliferative activity against human NCI-H460 cells assessed as combination index at ED75 measured after 72 hrs in presence of camptothecin by celltiter-glo assay; format: functional
[2] = system: MDA-MB-468; assay: Synergistic antiproliferative activity against human MDA-MB-468 cells assessed as combination index at ED90 measured after 72 hrs in presence of lapatinib by celltiter-glo assay; format: functional
[3] = system: HCC70; assay: Synergistic antiproliferative activity against human HCC70 cells assessed as combination index at ED50 treated 24 hrs prior to lapatinib and measured after 72 hrs by celltiter-glo assay; format: functional; details: time 96 hrs
[4] = system: SK-OV-3; assay: Synergistic antiproliferative activity against human SK-OV-3 cells assessed as combination index at ED50 measured after 72 hrs in presence of lapatinib by celltiter-glo assay; format: functional
[5] = system: SK-OV-3; assay: Synergistic antiproliferative activity against human SK-OV-3 cells assessed as combination index at ED75 measured after 96 hrs in presence of lapatinib by celltiter-glo assay; format: functional
[6] = system: NCI-H460; assay: Synergistic antiproliferative activity against human NCI-H460 cells assessed as combination index at ED90 measured after 72 hrs in presence of erlotinib by celltiter-glo assay; format: functional
[7] = system: NCI-H292; assay: Synergistic antiproliferative activity against human NCI-H292 cells assessed as combination index at ED50 measured after 72 hrs in presence of erlotinib by celltiter-glo assay; format: functional
[8] = system: NCI-H292; assay: Synergistic antiproliferative activity against human NCI-H292 cells assessed as combination index at ED90 measured after 72 hrs in presence of erlotinib by celltiter-glo assay; format: functional
[9] = system: BT-474; assay: Synergistic antiproliferative activity against human BT-474 cells assessed as combination index at ED75 measured after 72 hrs in presence of docetaxel by celltiter-glo assay; format: functional
Summary of the method: (§1)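 Cells grown in RPMI 1640 with 10% heat-inactivated FBS at 37°C, 5% CO₂. Seeded at 2 to 3 × 10³ per well; drugs added 24 h later. […] Viability read as cellular ATP by CellTiter-Glo. CI calculated by Chou–Talalay from median-effect plots at ED50, ED75 and ED90.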

[10] = system: A2780; assay: Synergistic antiproliferative activity against human A2780 cells assessed as combination index at ED50 measured after 72 hrs in presence of gemcitabine by celltiter-glo assay; format: functional
Summary of the method: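 Cells were seeded at 2–3 × 10³ per well in RPMI 1640 with 10% FBS. At 24 h, MK-2206 and the partner drug were added simultaneously at constant concentration ratios spanning each agent's IC₅₀, for 72 h. Growth was read as cellular ATP by CellTiter-Glo. CI was taken from median-effect plots of each agent alone and in combination (Chou–Talalay), at ED₅₀, ED₇₅ and ED₉₀.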

[11] = system: MCF7; assay: Synergistic antiproliferative activity against human MCF7 cells assessed as combination index at ED75 measured after 72 hrs in presence of docetaxel by celltiter-glo assay; format: functional; summary of the method: as §1
[12] = system: NCI-N87; assay: Antiproliferative activity against human NCI-N87 cells assessed as reduction in cell proliferation measured after 72 hrs by celltiter-glo assay; format: functional, cell-based; details: NCI-N87, 72 h
Summary of the method: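 Cells in RPMI 1640 with 10% heat-inactivated FBS at 37°C and 5% CO₂ were seeded at 2 to 3 × 10³ per well. […] Growth was read as cellular ATP by CellTiter-Glo.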

[13] = Toxicity in human NCI-H460 cells xenografted CD1 nude mouse assessed as body weight loss at 120 mg/kg, po administered 3 times per week for 2 weeks measured on day 14 to 16; format: organism-based; details: in vivo, 336 h, time 14-16 day
Summary of the method: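 NCI-H460 cells in 50% Matrigel/PBS injected s.c. into flank of CD1-nude mice; randomized at mean tumour 0.2 cm³ (n = 5). MK-2206 in 30% Captisol, 120 mg/kg p.o. days 0, 2, 4, 7, 9, 11. Carboplatin 50 mg/kg i.v. in saline days 0 and 7 (from day 12 after implant), or gemcitabine 100 mg/kg i.v. in saline days 0 and 7 (from day 8). Body weight monitored.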

[14] = system: HCC1954; assay: Synergistic antiproliferative activity against human HCC1954 cells assessed as combination index at ED90 treated 24 hrs prior to lapatinib and measured after 72 hrs by celltiter-glo assay; format: functional; details: time 96 hrs
[15] = target: RAC-alpha serine/threonine-protein kinase (Homo sapiens) (UniProt P31749); assay: Inhibition of AKT phosphorylation at S473 residue in human NCI-H661 cells at 3 umol/L measured after 4 to 24 hrs in presence of gemcitabine by MSD assay; details: time 4-24 hrs
Sequence of RAC-alpha serine/threonine-protein kinase (Homo sapiens) (P31749 whole entry): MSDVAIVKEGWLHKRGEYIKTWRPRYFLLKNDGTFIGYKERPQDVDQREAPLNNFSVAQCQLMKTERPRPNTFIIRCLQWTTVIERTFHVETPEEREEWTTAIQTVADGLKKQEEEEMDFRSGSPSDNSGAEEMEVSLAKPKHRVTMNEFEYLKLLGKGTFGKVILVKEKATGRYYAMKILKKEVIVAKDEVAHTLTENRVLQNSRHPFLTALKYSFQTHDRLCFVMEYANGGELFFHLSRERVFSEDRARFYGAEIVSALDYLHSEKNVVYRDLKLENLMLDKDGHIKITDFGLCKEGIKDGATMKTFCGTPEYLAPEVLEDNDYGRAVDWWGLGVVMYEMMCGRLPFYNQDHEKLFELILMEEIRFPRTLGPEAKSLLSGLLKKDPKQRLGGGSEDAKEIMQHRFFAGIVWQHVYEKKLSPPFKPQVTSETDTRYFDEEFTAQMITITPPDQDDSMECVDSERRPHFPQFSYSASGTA

[16] = system: NCI-H292; assay: Antitumor activity against human NCI-H292 cells xenografted in CD-1 mouse assessed as tumor growth suppression at 120 mg/kg, po administered 3 times per week for 2 weeks starting 2 hrs post-erlotinib treatment and measured twice a week during compound dosing by caliper method; format: functional, organism-based
Summary of the method: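 Female CD1-nude mice carried s.c. NCI-H292 cells in Matrigel/PBS and were randomized at 0.2 cm³, n = 5. […] MK-2206 (30% Captisol) was given 2 h later at 120 mg/kg po on days 0, 2, 4, 7, 9, 11, or at 360 mg/kg on days 0 and 7. Control received vehicle. Caliper volume twice weekly.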

[17] = system: MDA-MB-453; assay: Synergistic antiproliferative activity against human MDA-MB-453 cells assessed as combination index at ED75 measured after 72 hrs in presence of docetaxel by celltiter-glo assay; format: functional; summary of the method: as §1
[18] = system: NCI-H460; assay: Synergistic antiproliferative activity against human NCI-H460 cells assessed as combination index at ED75 measured after 72 hrs in presence of erlotinib by celltiter-glo assay; format: functional
[19] = system: MDA-MB-468; assay: Synergistic antiproliferative activity against human MDA-MB-468 cells assessed as combination index at ED75 measured after 96 hrs in presence of lapatinib by celltiter-glo assay; format: functional
[20] = system: MCF7; assay: Synergistic antiproliferative activity against human MCF7 cells assessed as combination index at ED90 measured after 72 hrs in presence of docetaxel by celltiter-glo assay; format: functional; summary of the method: as §1
[21] = system: SK-BR-3; assay: Synergistic antiproliferative activity against human SK-BR-3 cells assessed as combination index at ED90 treated 24 hrs prior to lapatinib and measured after 72 hrs by celltiter-glo assay; format: functional; details: time 96 hrs
[22] = system: MDA-MB-468; assay: Synergistic antiproliferative activity against human MDA-MB-468 cells assessed as combination index at ED50 treated 24 hrs prior to lapatinib and measured after 72 hrs by celltiter-glo assay; format: functional; details: time 96 hrs
[23] = Toxicity in human NCI-H292 cells xenografted CD-1 mouse assessed as death at 360 mg/kg, po administered once a week for 2 weeks and measured during compound dosing; format: organism-based; details: in vivo, 336 h
Summary of the method: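 NCI-H292 cells in 50% Matrigel/PBS injected s.c. into flank of female CD1-nude mice; dosing began after 2 wk at mean tumour 0.2 cm³, n = 5/group. […] Body weight and signs monitored; treatment ended day 16.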

[24] = system: ZR-75-1; assay: Synergistic antiproliferative activity against human ZR-75-1 cells assessed as combination index at ED75 measured after 72 hrs in presence of docetaxel by celltiter-glo assay; format: functional
[25] = system: SK-BR-3; assay: Synergistic antiproliferative activity against lapatinib pretreated human SK-BR-3 cells assessed as combination index at ED50 measured after 72 hrs by celltiter-glo assay; format: functional
[26] = system: NCI-H460; assay: Synergistic antiproliferative activity against human NCI-H460 cells assessed as combination index at ED75 measured after 72 hrs in presence of gemcitabine by celltiter-glo assay; format: functional

## Cl.NC1(c2ccc(-c3nc4ccn5c(=O)[nH]nc5c4cc3-c3ccccc3)cc2)CCC1
[1]
  CI75: 0.39
[2]
  CI90: 0.16
[3]
  CI50: 0.18
[4]
  CI50: 0.07
[5]
  CI75: 0.18
[6]
  CI90: 0.17
[7]
  CI50: 0.44
[8]
  CI90: 0.28
[9]
  CI75: 0.8
[10]
  CI50: 0.57
[11]
  CI75: 0.5
[12]
  IC50: 1.6 µM
[13]
  Activity: Non-Toxic
[14]
  CI90: 0.18
[15]
  inhibition: Active
[16]
  Activity: Active
[17]
  CI75: 0.6
[18]
  CI75: 0.23
[19]
  CI75: 0.18
[20]
  CI90: 0.3
[21]
  CI90: 0.18
[22]
  CI50: 0.18
[23]
  Activity: Non-Toxic
[24]
  CI75: 0.2
[25]
  CI50: 0.18
[26]
  CI75: 0.39
